Bioassay records deposited in PubChem BioAssay by several laboratories.
KCNK9 block – KCNK9 potassium channel inhibitors, primary screen, HEK293 cells, thallium flux | FluxOR thallium flux fluorescence; hits give low values | B-score at 10 µM | 310,000 tested, 1.2% active;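 active means ratio B-score over 3 SD below the library mean, with starting fluorescence within 5 SD of its mean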;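 further: negative B-score means less thallium flux so channel inhibition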
Target sequence (Q9NPC2 whole entry, looked up): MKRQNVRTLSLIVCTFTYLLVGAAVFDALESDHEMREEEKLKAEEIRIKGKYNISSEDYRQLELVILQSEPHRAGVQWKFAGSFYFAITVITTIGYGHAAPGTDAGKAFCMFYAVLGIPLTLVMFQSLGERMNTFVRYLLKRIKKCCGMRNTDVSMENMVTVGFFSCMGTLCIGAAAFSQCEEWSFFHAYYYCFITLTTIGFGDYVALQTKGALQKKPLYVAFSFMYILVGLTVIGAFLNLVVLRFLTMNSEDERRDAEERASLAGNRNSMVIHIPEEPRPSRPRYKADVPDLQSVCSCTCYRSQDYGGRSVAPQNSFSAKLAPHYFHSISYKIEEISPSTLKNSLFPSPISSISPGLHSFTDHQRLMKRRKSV
KCNQ1 pot – potentiators or activators of KCNQ1 channel, primary screen, cell-based, thallium flux, high-throughput | Potassium voltage-gated channel subfamily KQT member 1 (Homo sapiens), P51787 | CHO-K1 KCNQ1, thallium flux FluxOR fluorescence; hits give high values | B-score at 10 µM | 310,000 tested, 0.35% active | AID 2648, 2010;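 active means fluorescence ratio B-score, a plate-corrected score, at least three library SD, with initial intensity B-score within 5 SD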
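assay system = KCNQ1-transfected CHO-K1 cells | medium = assay buffer with matched DMSO | probe or stimulus = depolarizing K+/Tl+ stimulus, K2SO4 and Tl2SO4 each 12.5 mM in 5x stock | dosing = single dose | incubation = dye 90 min, compound 20 min, room temperature | detection = kinetic FluxOR fluorescence, 10 s baseline plus 110 s post-stimulus | evaluation = ratio B score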
KCC2 mod – KCC2 cotransporter modulators, thallium flux, primary screen, cell-based, HEK293 KCC2, FluoZin-2 fluorescence, MLSMR. Solute carrier family 12 member 5 (Homo sapiens), Q9H2X9. AID 1456, 2008. KCC2 cells, thallium flux FluoZin-2 fluorescence. B-score of Tl+ flux slope (higher = more flux/activation; lower = inhibition) at 10 µM. 190,000 tested, 2.2% active;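 active means thallium flux slope and its plate-corrected score both differing from the plate sample mean at a set confidence after two filtering rounds, in either direction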;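 further: slope of fluorescence scaled to starting intensity during 10 to 20 s after thallium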
KCNQ1 block – inhibitors of human KCNQ1 channel, primary screen, cell-based, thallium flux, high-throughput | CHO-K1 KCNQ1, FluxOR thallium flux fluorescence; hits give high values | Potassium voltage-gated channel subfamily KQT member 1 (Homo sapiens), P51787 | B-score at 10 µM | 310,000 tested, 1.3% active;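 active means compounds whose thallium flux B-score, printed positive for inhibition, exceeds three library SD while starting fluorescence stays within three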;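 further: channel opened by potassium depolarization with thallium stimulus after 20 min compound exposure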
KCNK3 inh – human KCNK3 channel inhibitors, primary screen, CHO cells, FluxOR thallium flux, B-score; 340,000 tested, 0.84% active; Potassium channel subfamily K member 3 (Homo sapiens), O14649; AID 602410, 2012; FluxOR fluorescence; hits give low values; B-score at 10 µM;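 active means B-score under library mean minus 4 SD, starting fluorescence ratio at most library mean plus 5 SD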;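 further: more negative B-score means stronger inhibition of thallium flux through KCNK3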
Target sequence (O14649 whole entry, looked up): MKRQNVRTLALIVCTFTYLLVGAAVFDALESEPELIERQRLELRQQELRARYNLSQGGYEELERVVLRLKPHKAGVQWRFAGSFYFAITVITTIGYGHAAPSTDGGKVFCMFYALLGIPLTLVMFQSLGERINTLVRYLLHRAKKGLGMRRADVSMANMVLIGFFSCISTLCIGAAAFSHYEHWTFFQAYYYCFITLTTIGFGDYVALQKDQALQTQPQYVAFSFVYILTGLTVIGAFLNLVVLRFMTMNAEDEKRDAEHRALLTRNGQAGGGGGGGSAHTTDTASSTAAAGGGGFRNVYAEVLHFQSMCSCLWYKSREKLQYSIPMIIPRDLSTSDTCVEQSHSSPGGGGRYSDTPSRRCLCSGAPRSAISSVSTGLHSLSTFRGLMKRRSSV
hERG rescue – hERG rescue from dofetilide block, primary screen, cell-based, CHO-hERG, FluxOR thallium flux, dofetilide IC70. Voltage-gated inwardly rectifying potassium channel KCNH2 (Homo sapiens), Q12809. dofetilide IC70 present. activation (rescue from dofetilide block), less the hit threshold, % at 10 µM. 310,000 tested, 0.51% active. AID 1511, 2009;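 active means activation above the mean of controls blocked by dofetilide plus 5 SD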;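 further: thallium influx through hERG after potassium depolarization seen as dye fluorescence rise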
KCC2 sec1 – KCC2 modulators in sodium-free buffer, confirmation, cell-based, HEK293 KCC2, thallium flux, secondary assay; shares compounds with KCC2 mod; FluoZin2 fluorescence; hits give high values; normalised thallium flux (F/F0 slope) at 10 µM; 3,700 tested, 15% active;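 active means thallium flux slope above the same plate's solvent-only control mean plus 3 SD; inconclusive means the two replicate wells disagree; inactive means no significant difference from solvent-only control wells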
KCC2 bumet counter – thallium flux persisting under bumetanide in KCC2 cells, confirmation, counter-screen for KCC2 modulator project, cell-based, HEK293 KCC2, FluoZin2, secondary assay 3 | normalized thallium flux at 10 µM | 3,700 tested, 49% active | shares compounds with KCC2 mod | HEK293-KCC2 + bumetanide/ouabain; hits give high values | AID 1714, 2009;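 active means thallium entry rate above the same plate's blocked-transporter control wells by more than 3 SD; inconclusive means the two repeat wells disagree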;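 further: raw slope of fluorescence over initial fluorescence between 10 and 20 s after thallium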
KCC2 secondary2 – KCC2 modulators without ouabain present, confirmation, cell-based, HEK293 KCC2, thallium flux, FluoZin2, secondary assay 2 | shares compounds with KCC2 mod | thallium flux FluoZin2 fluorescence; actives lie on both sides; F/F0 rise rate, 10–20 s post-thallium | normalized thallium flux at 10 µM | 3,700 tested, 23% active;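 active means thallium flux slope more than 3 SD above or below the plate's solvent-only control mean, mostly below; inconclusive means the two repeat wells disagreed; inactive means no significant shift from solvent-only controls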;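 further: raw slope with 0.1% DMSO as baseline and bumetanide as block control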
HEK293 Tl flux – thallium flux modulation in parental HEK cells, confirmation, counter-screen for KCC2 modulator project, cell-based, counterscreen 1; shares compounds with KCC2 mod; HEK293 parental cells, thallium flux FluoZin2, ouabain; baseline-ratio fluorescence slope, 10–20 s after thallium; thallium flux rate (normalised fluorescence) at 10 µM; 3,700 tested, 46% active; AID 1716, 2009;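 active means thallium flux rate significantly above the same plate's solvent-only control wells, beyond their mean plus 3 SD; inconclusive means the two replicate wells gave conflicting results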
KCC2 retest ouab – KCC2 inhibitors and activators, ouabain retest, confirmation, HEK-KCC2 cells | shares compounds with KCC2 mod | HEK293-KCC2, thallium flux FluoZin2 fluorescence; bidirectional: low = inhibitor, high = activator | raw Tl+ flux slope (below DMSO = inhibition, above = activation) at 10 µM | 3,700 tested, 48% active;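 active means thallium flux slope beyond 3 SD from same-plate DMSO control mean in most replicates, usually higher, sometimes lower; inconclusive means repeat tests gave conflicting results; inactive means no significant difference from controls in most replicates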;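 further: slope of initial-normalized fluorescence between seconds 10 and 20 after thallium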
HEK293 Tl flux2 – native HEK Tl+ uptake effects, second counter-screen – HEK cells, counterscreen 2, counter-screen for KCC2 modulator project, confirmation. 3,700 tested, 33% active. AID 1718, 2009. thallium flux slope at 10 µM. HEK293 parental, thallium flux FluoZin-2 fluorescence slope. shares compounds with KCC2 mod;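 active means thallium flux slope above the same plate's solvent-control mean plus 3 SD in both duplicate wells; inconclusive means duplicate wells that disagreed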;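 further: run without ouabain in cells lacking the KCC2 cotransporter; slope of fluorescence scaled to its starting value between 10 and 20 s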
Active calls of the source: *; i = inactive; ? = inconclusive; . = not tested or not shown. An excerpt weighted towards active compounds, which were near 4.1% of everything screened.

SMILES	KCNK9 block	KCNQ1 pot	KCC2 mod	KCNQ1 block	KCNK3 inh	hERG rescue	KCC2 sec1	KCC2 bumet counter	KCC2 secondary2	HEK293 Tl flux	KCC2 retest ouab	HEK293 Tl flux2
CCOC(=O)N1CCN(C(=O)c2ccc3c(=O)n(Cc4ccc(Cl)cc4)c(=S)[nH]c3c2)CC1	i	i	.	i	i	-13	0.0063	0.015*	0.032	0.013*	?	0.016*
CCOC(=O)c1ccc(NC(=O)CC2C(=O)N(c3ccc(F)cc3)C(=O)N2CCC(C)C)cc1 (configuration not stated)	i	i	-3.5*	i	i	-10	0.01	0.006	0.033	0.0073	0.021	0.011
COc1cccc(-c2cc(C(=O)Nc3ccncc3)c3ccccc3n2)c1	i	i	.	i	i	-9	.	.	.	.	.	.
O=C(CN1CCN(CC(=O)Nc2cccc(F)c2)CC1)NCC1(N2CCOCC2)CCCCC1	.	.	.	.	i	.	.	.	.	.	.	.
O=C1NC(=O)C2(CCCC2C(=O)O)N1 (configuration not stated)	.	.	.	.	i	.	.	.	.	.	.	.
Cc1cc([N+](=O)[O-])cc(/C=N/n2c(C)nc3ccccc3c2=O)c1O	i	i	-3.3*	i	i	-10	0.0072	?	0.029	0.0078	?	0.011
CCOc1ccc(S(=O)(=O)Nc2ccccc2C(=O)NCc2ccco2)cc1	i	i	-1.4	i	i	-5	.	.	.	.	.	.
COc1ccc(C(=O)NNC(=O)C(=O)Nc2ccc(C)c(Cl)c2)cc1	i	58*	47*	i	i	97*	0.01*	0.067*	0.054*	0.057*	0.06*	0.051*
COC(=O)C1Sc2[nH]c(=O)sc2C(c2ccc(Cl)cc2)C1C(=O)OC (configuration not stated)	i	i	.	i	i	-11	.	.	.	.	.	.
COc1ccc(-c2noc(N3CCC(C(=O)NCCCN4CCCC(C)C4)CC3)n2)cc1 (configuration not stated)	i	i	.	i	i	-13	.	.	.	.	.	.
O=C(COc1ccc(Cl)cc1Cl)NNC(=S)NC(=O)c1ccco1	i	i	70*	i	i	-18	0.03*	0.12*	0.036	?	0.076*	0.03*
Cc1ccc(/C=N/n2cc(-c3ccccc3)[nH]c2=S)s1	i	i	33*	i	i	-3	0.024*	0.068*	0.037	0.056*	0.058*	0.019*
O=C(CSc1nc2cc(Cl)ccc2s1)c1cc2ccccc2o1	i	21*	4.5*	i	i	-2	0.025*	0.055*	0.039	0.031*	0.048*	0.017*
COc1cc(C)ccc1OCc1cc(C(=O)N2CCN(C)C[C@@H]2c2ccccc2)no1	i	i	.	i	i	-11	.	.	.	.	.	.
Cc1nc(NC(=S)Nc2ccccc2)sc1C	i	i	16*	i	i	1	0.0079	0.063*	0.05*	0.032*	0.05*	0.035*
Fc1cccc(F)c1/C=N/NC(=S)Nc1cccnc1	i	i	5.2*	i	i	-1	0.0063	0.012*	0.028	0.012*	?	0.011
COCc1nnc(NC(=O)CSc2ccccc2)s1	i	i	-4.8*	i	i	-9	0.008	0.0057	0.036	0.0044	0.021	0.011
Cc1cc(C)cc(NC(=O)NCC2CCN(Cc3cc(C)ccc3C)CC2)c1	i	i	.	i	i	-9	.	.	.	.	.	.
COc1ccc(N=C2SC(CC(=O)Nc3ccccc3)C(=O)N2Cc2ccccn2)cc1 (configuration not stated)	i	i	0.25	i	i	-9	.	.	.	.	.	.
COc1ccccc1CNC(=O)CCC1N=C2c3ccccc3N=C(SCC(=O)NCC3CCCO3)N2C1=O (configuration not stated)	i	i	.	i	i	-8	.	.	.	.	.	.
O=C(Nc1nc(-c2ccccc2)cs1)NC1CCCCC1	i	i	-0.93	i	i	-11	.	.	.	.	.	.
CSc1nnc(-c2cnccn2)n1CCCN1CCCC1=O	i	i	8.2*	i	i	-9	0.0073	0.0043	0.032	0.0074	0.02	0.01
O=C(NCC1COc2ccccc2O1)C1C2C=CC3(CN(Cc4ccccc4Cl)C(=O)C13)O2 (configuration not stated)	i	i	0.59	i	i	-12	.	.	.	.	.	.
O=C(CSc1nnc(Cc2ccccc2)o1)c1ccc2c(c1)OCO2	i	i	.	i	i	-18	.	.	.	.	.	.
O=C(Nc1nnc(-c2ccc(Cl)cc2)o1)C1CCCCC1	i	i	5.3*	i	i	-9	0.0055	0.022*	0.035	0.015*	0.029*	0.018*
COc1ccccc1-c1nc(C#N)c(N2CCC(Cc3ccccc3)CC2)o1	i	i	.	i	i	-16	0.0092	0.006	?	0.0083	0.019*	0.011
O=C1C[C@@H]2c3c(cccc3CN1Cc1ccccc1F)C[C@@H](O)[C@H]2O	.	.	.	.	i	.	.	.	.	.	.	.
